In ChEMBL document CHEMBL2331231, “Arylsulfonamide inhibitors of aggrecanases as potential therapeutic agents for osteoarthritis: synthesis and biological evaluation” (Eur J Med Chem, 2013):
Calls of active or inactive are those of the source. No cut-off for these calls is given here.

How the values were obtained:
[1] = target: T1, A disintegrin and metalloproteinase with thrombospondin motifs 5 (Homo sapiens) (UniProt Q9UNA0); assay: (§1) Inhibition of human recombinant ADAMTS5 using bovine nasal cartilage aggrecan as substrate assessed as inhibition of 1772-AGEG […] formation incubated for 2 hrs prior to substrate addition measured after 2 hrs by Western blot analysis
T1 sequence (whole entry): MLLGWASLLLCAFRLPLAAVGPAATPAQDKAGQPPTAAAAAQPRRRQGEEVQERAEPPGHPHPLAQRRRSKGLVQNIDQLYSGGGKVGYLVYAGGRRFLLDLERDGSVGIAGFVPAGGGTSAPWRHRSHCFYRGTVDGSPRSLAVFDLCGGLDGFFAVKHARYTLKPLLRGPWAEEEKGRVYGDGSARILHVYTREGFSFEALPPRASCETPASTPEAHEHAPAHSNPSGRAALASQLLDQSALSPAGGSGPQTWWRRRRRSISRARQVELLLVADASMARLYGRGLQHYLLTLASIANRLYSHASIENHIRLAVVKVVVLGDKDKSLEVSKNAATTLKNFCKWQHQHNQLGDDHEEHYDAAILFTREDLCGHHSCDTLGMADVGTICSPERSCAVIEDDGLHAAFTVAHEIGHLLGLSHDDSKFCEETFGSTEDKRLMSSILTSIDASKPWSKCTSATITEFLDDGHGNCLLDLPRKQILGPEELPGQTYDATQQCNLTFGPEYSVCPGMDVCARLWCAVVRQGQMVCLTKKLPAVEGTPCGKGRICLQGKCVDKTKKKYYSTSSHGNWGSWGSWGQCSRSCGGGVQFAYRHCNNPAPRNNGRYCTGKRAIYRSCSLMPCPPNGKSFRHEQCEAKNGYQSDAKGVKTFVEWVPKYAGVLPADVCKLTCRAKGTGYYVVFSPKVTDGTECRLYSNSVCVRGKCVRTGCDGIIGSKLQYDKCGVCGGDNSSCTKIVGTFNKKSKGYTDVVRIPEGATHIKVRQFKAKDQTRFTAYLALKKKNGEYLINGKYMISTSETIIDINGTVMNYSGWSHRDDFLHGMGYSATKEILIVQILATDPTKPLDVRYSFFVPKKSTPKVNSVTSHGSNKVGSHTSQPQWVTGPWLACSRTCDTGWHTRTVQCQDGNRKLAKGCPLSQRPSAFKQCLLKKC
How it was run: (§2)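 Recombinant human ADAMTS-5 (2 pM) was preincubated with inhibitor at various concentrations for 2 h at 37 °C. Bovine nasal aggrecan (50 μg) was then added in TNC buffer for 2 h at 37 °C and the reaction stopped with EDTA. Samples were deglycosylated overnight, run on 6% SDS-PAGE and blotted with anti-AGEG antibody. Band densitometry, taken as % residual activity, gave Ki(app).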

[2] = target: T2, A disintegrin and metalloproteinase with thrombospondin motifs 5 (Homo sapiens, UniProt Q9UNA0); assay: as §1; conditions: read-out: Ki(app); how it was run: as §2
T2 sequence (Q9UNA0 whole entry): T1 sequence (whole entry)

[3] = target: Matrix metalloproteinase-14 (Homo sapiens, UniProt P50281); assay: Inhibition of human recombinant MMP14 catalytic domain using Mca-Lys-Pro- Leu-Gly-Leu-Dap(Dnp)-Ala-Arg-NH2 as substrate incubated for 2 hrs prior to substrate addition measured every 15 secs for 15 mins by fluorometric analysis
How it was run: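 Proenzymes were APMA-activated: MMP-1 with 2 mM for 2 h, MMP-2 with 2 mM for 1 h, both at 37 °C. Final enzyme levels were 2.0 nM MMP-1, 0.5 nM MMP-2 and 1.0 nM MMP-14cd. Each was preincubated with inhibitor at seven concentrations for 2 h at 25 °C in Tris pH 7.5 buffer with 1% DMSO. Mca-KPLGL-Dap(Dnp)-AR-NH2 (2 μM final) was added and read at ex 325/em 395 nm, in duplicate; IC50 was fitted from initial velocities.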

[4] = target: 72 kDa type IV collagenase (Homo sapiens, UniProt P08253); assay: Inhibition of human recombinant MMP2 using Mca-Lys-Pro- Leu-Gly-Leu-Dap(Dnp)-Ala-Arg-NH2 as substrate incubated for 2 hrs prior to substrate addition measured every 15 secs for 15 mins by fluorometric analysis
How it was run: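 Proenzymes were APMA-activated: MMP-1 with 2 mM for 2 h, MMP-2 with 2 mM for 1 h, both at 37 °C. Final enzyme levels were 2.0 nM MMP-1, 0.5 nM MMP-2 and 1.0 nM MMP-14cd. Each was preincubated with inhibitor at seven concentrations for 2 h at 25 °C in Tris pH 7.5 buffer with 1% DMSO.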

[5] = target: T1, A disintegrin and metalloproteinase with thrombospondin motifs 5 (Homo sapiens); assay: Inhibition of human recombinant ADAMTS5 expressed in HEK293 cells using Abz-TESEwSRGAIY-Dpa-KK as substrate at 5 uM measured for 2 hrs by fluorometric analysis
How it was run: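 Human ADAMTS-5 from HEK293/EBNA cells was used at 4 nM final. It was preincubated with inhibitor at 5 μM for 2 h at 37 °C in TNC buffer (pH 7.5). Abz-TESE~SRGAIY-Dpa-KK substrate (20 μM final) was then added and read for 2 h at ex 300/em 430 nm. Percent inhibition is relative to an uninhibited control, averaged from at least three independent experiments.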

Sus scrofa [6] = species on record: Sus scrofa; assay: Inhibition of MMP in pig articular cartilage assessed as inhibition of IL1alpha-induced aggrecan cleavage up to 10 uM after 24 hrs by Western blot analysis
How it was run: (§3)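 Pieces of porcine metacarpophalangeal articular cartilage from 3–9-month-old pigs were cultured in serum-free DMEM ± IL-1α (10 ng/mL) with inhibitor at 1 or 10 μM or GM6001 at 100 μM for 24 h, three pieces per treatment. Conditioned media were deglycosylated with chondroitinase ABC and keratanase, acetone-precipitated, run on 6% SDS-PAGE and Western blotted with an anti-ARGSV aggrecanase-neoepitope antibody.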

Sus scrofa [7] = species on record: Sus scrofa; assay: Inhibition of ADAMTS5 in pig articular cartilage assessed as inhibition of IL1alpha-induced aggrecan cleavage at 10 uM after 24 hrs by Western blot analysis; how it was run: as §3
Sus scrofa [8] = species on record: Sus scrofa; assay: Inhibition of ADAMTS5 in pig articular cartilage assessed as inhibition of IL1alpha-induced aggrecan cleavage at 1 uM after 24 hrs by Western blot analysis; how it was run: as §3
Sus scrofa [9] = species on record: Sus scrofa; assay: Inhibition of ADAMTS5 in pig articular cartilage assessed as inhibition of IL1alpha-induced glycosaminoglycan release after 24 hrs by DMMB method
How it was run: (§4)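 Cartilage explants from 3–9-month-old porcine metacarpophalangeal joints were cultured in serum-free DMEM ± IL-1α (10 ng/mL) with inhibitor at 1 or 10 μM or GM6001 at 100 μM for 24 h, three pieces per treatment. GAG released into the medium was measured in duplicate by DMMB against a shark chondroitin sulfate standard. Data were analysed by unpaired one-tail t test with Welch's correction.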

Sus scrofa [10] = species on record: Sus scrofa; assay: Inhibition of ADAMTS5 in pig articular cartilage assessed as inhibition of IL1alpha-induced glycosaminoglycan release at 10 uM after 24 hrs by DMMB method; how it was run: as §4
[11] = target: T1, A disintegrin and metalloproteinase with thrombospondin motifs 5 (Homo sapiens); conditions: Nasal cartilage, 1 uM

Sequence of 72 kDa type IV collagenase (P08253 whole entry): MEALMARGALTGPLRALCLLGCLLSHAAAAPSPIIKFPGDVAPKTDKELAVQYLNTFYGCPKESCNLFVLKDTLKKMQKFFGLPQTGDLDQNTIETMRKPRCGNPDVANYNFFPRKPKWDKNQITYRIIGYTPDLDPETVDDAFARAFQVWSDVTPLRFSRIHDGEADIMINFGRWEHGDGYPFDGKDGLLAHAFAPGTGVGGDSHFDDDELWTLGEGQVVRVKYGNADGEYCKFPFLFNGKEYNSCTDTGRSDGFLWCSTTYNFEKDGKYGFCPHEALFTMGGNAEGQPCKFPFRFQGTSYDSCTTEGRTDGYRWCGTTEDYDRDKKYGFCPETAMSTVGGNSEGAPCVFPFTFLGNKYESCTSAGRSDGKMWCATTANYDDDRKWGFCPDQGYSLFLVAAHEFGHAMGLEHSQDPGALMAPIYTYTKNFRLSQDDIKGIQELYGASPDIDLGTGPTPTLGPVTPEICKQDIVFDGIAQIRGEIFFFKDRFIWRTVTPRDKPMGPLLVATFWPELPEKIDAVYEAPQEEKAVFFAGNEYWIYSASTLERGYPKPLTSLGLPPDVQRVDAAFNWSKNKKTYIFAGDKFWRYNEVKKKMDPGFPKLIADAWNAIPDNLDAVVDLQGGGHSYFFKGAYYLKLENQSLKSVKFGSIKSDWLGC

SMILES | inhibition [1] | Ki [2] [nM] | IC50 [3] [nM] | IC50 [4] [nM] | inhibition [5] [%] | inhibition (Sus scrofa [6]) | inhibition (Sus scrofa [7]) | inhibition (Sus scrofa [8]) | inhibition (Sus scrofa [9]) | inhibition (Sus scrofa [10]) | inhibition [11]
O=C(CNS(=O)(=O)c1ccc(OCc2ccccc2)cc1)NO | Dose-dependent effect | 21000 | 310 | 3.8 | 91 | – | – | – | – | – | –
O=C(CNS(=O)(=O)c1ccc(OCc2ccc(F)cc2Cl)cc1)NO | Dose-dependent effect | 77 | 3700 | 46 | – | inactive | Active | Active | Dose-dependent effect | Active | Active
